# Experimental data taken from ChEMBL document CHEMBL3627706, “Syntheses and evaluation of substituted aromatic hydroxamates and hydroxamic acids that target Mycobacterium tuberculosis” (2015).
# Assays:
# Mycolicibacterium vaccae [1] = assay: Antibacterial activity against Mycobacterium vaccae IMET 10670 after 44 hrs by Kirby-Bauer agar diffusion assay; format: functional
# Method in brief: (§1)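 Test solutions for the agar diffusion assay were 20 mM in DMSO, diluted 10-fold with MeOH to 2 mM. M. vaccae plates were incubated at 37 °C for 44 h. Inhibition zones are recorded in mm, with unclear or very unclear zones flagged.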
# Staphylococcus aureus = assay: Antibacterial activity against Staphylococcus aureus SG511 after 21 hrs by Kirby-Bauer agar diffusion assay; format: functional
# Method in brief: (§2)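 Agar diffusion assay. Test solutions were made at 20 mM in DMSO and diluted 10-fold with MeOH to 2 mM. Plates were incubated at 37 °C for 21 h. Inhibition zone diameters are recorded in mm, with unclear or very unclear zones flagged.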
# Micrococcus luteus [2] = assay: Antibacterial activity against Micrococcus luteus ATCC 10240 after 21 hrs by Kirby-Bauer agar diffusion assay; format: functional; method in brief: as §2
# Bacillus spizizenii [3] = assay: Antibacterial activity against Bacillus subtilis ATCC 6633 after 21 hrs by Kirby-Bauer agar diffusion assay; format: functional; method in brief: as §2
# Pseudomonas aeruginosa [4] = assay: Antibacterial activity against Pseudomonas aeruginosa K799/61 after 21 hrs by Kirby-Bauer agar diffusion assay; format: functional; method in brief: as §2
# Pseudomonas aeruginosa [5] = assay: Antibacterial activity against wild type Pseudomonas aeruginosa K799 after 21 hrs by Kirby-Bauer agar diffusion assay; format: functional; method in brief: as §2
# [6] = system: Mycobacterium tuberculosis; assay: Antimycobacterial activity against Mycobacterium tuberculosis in GAS medium by microplate alamar blue assay; format: functional
# Method in brief: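 Microplate alamar blue assay against M. tuberculosis grown in glycerol-alanine-salts (GAS) medium. MIC is reported in µM.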
# [7] = system: Mycobacterium tuberculosis; assay: Antimycobacterial activity against Mycobacterium tuberculosis in 7H12 medium by microplate alamar blue assay; format: functional
# Method in brief: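 Microplate alamar blue assay against M. tuberculosis in 7H12 medium (7H9 plus casitone, palmitic acid, albumin and catalase). MIC is reported in µM.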
# Escherichia coli [8] = assay: Antibacterial activity against Escherichia coli DC2 assessed as unclear inhibition zone after 21 hrs by Kirby-Bauer agar diffusion assay; format: functional; method in brief: as §2
# Pseudomonas aeruginosa [9] = assay: Antibacterial activity against Pseudomonas aeruginosa K799/61 assessed as unclear inhibition zone after 21 hrs by Kirby-Bauer agar diffusion assay; format: functional; method in brief: as §2
# Mycolicibacterium vaccae [10] = assay: Antibacterial activity against Mycobacterium vaccae IMET 10670 assessed as very unclear inhibition zone after 44 hrs by Kirby-Bauer agar diffusion assay; format: functional; method in brief: as §1
# Escherichia coli [11] = assay: Antibacterial activity against Escherichia coli DC2 after 21 hrs by Kirby-Bauer agar diffusion assay; format: functional; method in brief: as §2
# Pseudomonas aeruginosa [12] = assay: microbe, parasite or virus in culture; conditions: K799/61, 21 h, read-out: DIZ
# Bacillus spizizenii [13] = assay: Antibacterial activity against Bacillus subtilis ATCC 6633 at 1.66 microg/ml after 21 hrs by Kirby-Bauer agar diffusion assay; format: functional; conditions: ATCC 6633, 21 h, read-out: DIZ
# Micrococcus luteus [14] = assay: Antibacterial activity against Micrococcus luteus ATCC 10240 assessed as very unclear inhibition zone after 21 hrs by Kirby-Bauer agar diffusion assay; format: functional; method in brief: as §2
# Mycolicibacterium vaccae [15] = assay: Antibacterial activity against Mycobacterium vaccae IMET 10670 assessed as unclear inhibition zone after 44 hrs by Kirby-Bauer agar diffusion assay; format: functional; method in brief: as §1
# Pseudomonas aeruginosa [16] = assay: Antibacterial activity against wild type Pseudomonas aeruginosa K799 assessed as unclear inhibition zone after 21 hrs by Kirby-Bauer agar diffusion assay; format: functional; method in brief: as §2
SMILES,diameter of the inhibition zone (DIZ) (Mycolicibacterium vaccae [1]) [mm],diameter of the inhibition zone (DIZ) (Staphylococcus aureus) [mm],diameter of the inhibition zone (DIZ) (Micrococcus luteus [2]) [mm],diameter of the inhibition zone (DIZ) (Bacillus spizizenii [3]) [mm],diameter of the inhibition zone (DIZ) (Pseudomonas aeruginosa [5]) [mm],MIC [6] [µM],MIC [7] [µM],further results
CC(C)(C)[Si](C)(C)ONC(=O)c1cc([N+](=O)[O-])cc(C(F)(F)F)c1,14,0,0,20,0,> 100,> 100,diameter of the inhibition zone (DIZ) (Pseudomonas aeruginosa [4]): 0 mm; diameter of the inhibition zone (DIZ) (Escherichia coli [8]): 17 mm
O=C(NO)c1ccc(Cl)cc1,,0,0,0,0,> 100,> 100,diameter of the inhibition zone (DIZ) (Pseudomonas aeruginosa [9]): 18 mm; diameter of the inhibition zone (DIZ) (Mycolicibacterium vaccae [10]): 15.5 mm; diameter of the inhibition zone (DIZ) (Escherichia coli [11]): 16 mm
O=C(O)c1cn(C2CC2)c2cc(N3CCNCC3)c(F)cc2c1=O [CIPROFLOXACIN],20,18,0,,23,,,zone of inhibition at 1.66 µg/mL (Pseudomonas aeruginosa [12]): 26 mm; diameter of the inhibition zone (DIZ) (Pseudomonas aeruginosa [4]): 19 mm; zone of inhibition at 1.66 µg/mL (Bacillus spizizenii [13]): 19 mm
O=C(NOCc1ccccc1)c1cc([N+](=O)[O-])cc(C(F)(F)F)c1,45,20,14,16,0,10.7,> 100,diameter of the inhibition zone (DIZ) (Pseudomonas aeruginosa [4]): 0 mm; diameter of the inhibition zone (DIZ) (Escherichia coli [11]): 0 mm; diameter of the inhibition zone (DIZ) (Micrococcus luteus [14]): 20 mm
O=C(NO)c1cc([N+](=O)[O-])cc(C(F)(F)F)c1,,,,,,> 100,19.5,
O=C(NOCc1ccccc1)c1cc(Br)cc(C(F)(F)F)c1,26,20,16,17.5,0,80.5,> 100,diameter of the inhibition zone (DIZ) (Pseudomonas aeruginosa [4]): 0 mm; diameter of the inhibition zone (DIZ) (Escherichia coli [11]): 10 mm; diameter of the inhibition zone (DIZ) (Mycolicibacterium vaccae [15]): 32 mm
O=C(NO)c1ccc([N+](=O)[O-])cc1,30,0,0,0,13,0.71,7.79,diameter of the inhibition zone (DIZ) (Pseudomonas aeruginosa [4]): 0 mm; diameter of the inhibition zone (DIZ) (Escherichia coli [11]): 0 mm; diameter of the inhibition zone (DIZ) (Mycolicibacterium vaccae [15]): 33 mm
O=C(NOCc1ccccc1)c1ccc([N+](=O)[O-])cc1,,,,,,13.6,90.4,
CC(C)(C)[Si](C)(C)ONC(=O)c1ccccc1,26,0,0,0,14,24.3,> 50,diameter of the inhibition zone (DIZ) (Pseudomonas aeruginosa [4]): 0 mm; diameter of the inhibition zone (DIZ) (Pseudomonas aeruginosa [16]): 18 mm; diameter of the inhibition zone (DIZ) (Escherichia coli [11]): 0 mm
O=C(NOCc1ccccc1)c1ccc(F)cc1,,,,,,42.3,> 100,
CC(C)(C)[Si](C)(C)ONC(=O)CC(=O)OCc1ccc([N+](=O)[O-])cc1,,,,,,3.04,> 100,
CCOc1ccc(C(=O)NOCc2ccccc2)cc1,,,,,,47.3,> 100,
C=CCONC(=O)c1ccc([N+](=O)[O-])cc1,,,,,,37.6,> 100,
C=CCONC(=O)c1cc([N+](=O)[O-])cc(C(F)(F)F)c1,,,,,,43.2,> 100,
CCOc1ccc(C(=O)NO)cc1,0,17,0,20,0,> 100,48.1,diameter of the inhibition zone (DIZ) (Pseudomonas aeruginosa [9]): 14 mm; diameter of the inhibition zone (DIZ) (Escherichia coli [11]): 0 mm
C=CCONC(=O)c1ccccc1,,,,,,> 100,> 100,
COC(=O)c1cc([N+](=O)[O-])cc(C(F)(F)F)c1,,,,,,30,> 100,
O=C(NOCc1ccccc1)c1ccc(Cl)cc1,15,19,19,19,14,15.5,47.3,diameter of the inhibition zone (DIZ) (Pseudomonas aeruginosa [4]): 14 mm; diameter of the inhibition zone (DIZ) (Escherichia coli [11]): 0 mm
CO[C@H]1/C=C/O[C@@]2(C)Oc3c(C)c(O)c4c(O)c(c(/C=N/N5CCN(C)CC5)c(O)c4c3C2=O)NC(=O)/C(C)=C\C=C\[C@H](C)[C@H](O)[C@@H](C)[C@@H](O)[C@@H](C)[C@H](OC(C)=O)[C@@H]1C [RIFAMPIN],,,,,,< 0.016,0.03,
O=C(CC(=O)OCc1ccccc1)NOCc1ccccc1,,,,,,27.1,86.6,
C=CCONC(=O)CC(=O)OCc1ccc([N+](=O)[O-])cc1,,,,,,98.6,98.7,
O=C(NO)c1ccc(F)cc1,,,,,,> 100,> 100,
O=C(NOCc1ccccc1)c1ccccc1,,,,,,48.5,> 100,
O=C(CC(=O)OCc1ccc([N+](=O)[O-])cc1)NO,,,,,,> 100,> 100,
